Molecular target: Human immunodeficiency virus type 1 protease (Human immunodeficiency virus 1, UniProt Q72874)
Test: Inhibition of HIV protease, measured by assaying the cleavage of a fluorescent peptide substrate using HPLC
Outline: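 HIV-1 protease activity followed as cleavage of a fluorescent peptide substrate, with products resolved and quantified by HPLC; Ki values reported.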

| Ki [nM] | SMILES |
| --- | --- |
| 0.031 | CCC(N=O)c1cccc(CN2C(=O)N(Cc3cccc(C(CC)N=O)c3)[C@H](Cc3ccccc3)[C@H](O)[C@@H](O)[C@H]2Cc2ccccc2)c1 (stereo partly drawn) [(4R,5S,6S,7R)-4,7-dibenzyl-5,6-dihydroxy-1,3-bis({3-[1-(hydroxyimino)propyl]phenyl}methyl)-1,3-diazepan-2-one] |
| 0.031 | CCCC(N=O)c1cccc(CN2C(=O)N(Cc3cccc(C(CCC)N=O)c3)[C@H](Cc3ccccc3)[C@H](O)[C@@H](O)[C@H]2Cc2ccccc2)c1 (some centres not stated) |
